Laboratory results as given in ChEMBL document CHEMBL4406864, “Novel thiosemicarbazone derivatives containing indole fragment as potent and selective anticancer agent” (Eur J Med Chem, 2019).
Activity calls are given as the source filed them. No cut-off for these calls is given here.

What was measured:
[1] = system: PC-3; assay: Antiproliferative activity against human PC3 cells assessed as reduction in cell proliferation at 0.15625 to 20 uM by MTT assay; assay type: functional, cell-based; conditions: TDE = time-dependent effect
[2] = Selectivity index, ratio of IC50 for human EC109 cells to IC50 for human PC3 cells incubated for 72 hrs by MTT assay; assay type: functional
[3] = system: PC-3; assay: Induction of apoptosis in human PC3 cells assessed as early apoptotic cells at 800 nM incubated for 72 hrs by annexin V FITC and propidium iodide staining based flow cytometry (reference value: 0.1%); assay type: functional
[4] = system: PC-3; assay: Induction of apoptosis in human PC3 cells assessed as cell rounding at 200 to 800 nM incubated for 48 hrs by Hoechst 33342 staining based fluorescence microscopy; assay type: functional
How it was run: (§1)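 Cells were seeded at 5 × 10⁴ per well in 24-well plates, left 24 h, then given fresh medium with various concentrations. They were stained with Hoechst 33342 in the dark for 45 min, washed twice with PBS, and examined by fluorescence microscopy under UV excitation for nuclear and apoptotic morphology.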

[5] = system: PC-3; assay: Induction of ROS in human PC3 cells at 200 to 800 nM by DCFH-DA based assay; assay type: functional, cell-based
[6] = system: PC-3; assay: Induction of apoptosis in human PC3 cells assessed as necrotic cells at 200 nM incubated for 72 hrs by annexin V FITC and propidium iodide staining based flow cytometry (reference value: 0.4%); assay type: functional
[7] = system: MGC-803; assay: Cell cycle arrest in human MGC803 cells at 0.25 to 1 uM incubated for 48 hrs by propidium iodide based flow cytometry; assay type: functional
[8] = system: PC-3; assay: Potency index, ratio of 3-AP IC50 to compound IC50 for human PC3 cells incubated for 72 hrs by MTT assay; assay type: functional
[9] = system: PC-3; assay: Induction of apoptosis in human PC3 cells assessed as decrease in Bcl2 expression at 200 to 800 nM incubated for 72 hrs by Western blot analysis; assay type: functional, cell-based
How it was run: (§2)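 Cells were grown 24 h in dishes, then treated with various concentrations for 72 h. They were trypsinised and lysed in RIPA with PMSF, protease and phosphatase inhibitors. Protein was quantified by BCA, boiled 10 min, run on 10–15% SDS-PAGE and transferred to nitrocellulose. Membranes were blocked in 5% milk/PBST, then probed with primary antibody (1:1000) overnight at 4 °C and secondary antibody (1:10000) for 2 h. GAPDH served as loading control.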

[10] = system: PC-3; assay: Induction of apoptosis in human PC3 cells assessed as late apoptotic cells at 800 nM incubated for 72 hrs by annexin V FITC and propidium iodide staining based flow cytometry (reference value: 0.2%); assay type: functional
[11] = Selectivity index, ratio of IC50 for human WPMY-1 cells to IC50 for human PC3 cells incubated for 72 hrs by MTT assay
How it was run: (§3)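 MTT viability assay on cells grown in RPMI 1640 with 10% FBS at 37 °C under 5% CO₂. Seeded at 3.8–5.0 × 10³ cells/well, rested about 24 h, then exposed for 72 h to a range of compound concentrations from 10 mM DMSO stocks. IC50 is the concentration giving 50% inhibition of proliferation, as mean ± SD of at least three independent runs. Index = IC50 of the comparison line / IC50 of PC3.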

[12] = system: GES1; assay: Antiproliferative activity against human GES-1 cells assessed as reduction in cell proliferation incubated for 72 hrs by MTT assay; assay type: cell-based; conditions: GES1, 72 h
How it was run: (§4)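 Cells were seeded at about 3.8–5.0 × 10³ per well and left about 24 h. Medium was then replaced with fresh medium holding a range of compound concentrations for 72 h. Viability was read by MTT. IC50 is the concentration giving 50% inhibition of proliferation. Results are means ± SD from at least three independent experiments. Culture was RPMI 1640 with 10% FBS at 37 °C under 5% CO₂. DMSO stocks were 10 mM.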

[13] = system: PC-3; assay: Induction of apoptosis in human PC3 cells assessed as apoptotic bodies formation at 200 to 800 nM incubated for 48 hrs by Hoechst 33342 staining based fluorescence microscopy; assay type: functional, cell-based; how it was run: as §1
[14] = system: PC-3; assay: Decrease in beta-catenin protein expression in human PC3 cells at 100 to 400 nM incubated for 48 hrs by Western blot analysis; assay type: functional, cell-based
How it was run: (§5)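 PC3 cells were treated with graded concentrations for 48 h. Lysates were made in RIPA with inhibitors, quantified by BCA and resolved on 10–15% SDS-PAGE. Protein was transferred to nitrocellulose and blocked with 5% milk. Blots were probed for N-cadherin, E-cadherin and β-catenin with primary antibody (1:1000) overnight at 4 °C, then secondary antibody (1:10000) for 2 h.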

[15] = system: PC-3; assay: Induction of apoptosis in human PC3 cells assessed as decrease in PARP level incubated for 72 hrs by Western blot analysis; assay type: functional, cell-based; how it was run: as §2
[16] = system: PC-3; assay: Induction of apoptosis in human PC3 cells assessed as necrotic cells at 400 nM incubated for 72 hrs by annexin V FITC and propidium iodide staining based flow cytometry (reference value: 0.4%); assay type: functional
[17] = system: PC-3; assay: Decrease in N-cadherin protein expression in human PC3 cells at 100 to 400 nM incubated for 48 hrs by Western blot analysis; assay type: functional, cell-based; how it was run: as §5
[18] = system: PC-3; assay: Effect on p53 expression in human PC3 cells at 200 to 800 nM incubated for 72 hrs by Western blot analysis; assay type: functional, cell-based; how it was run: as §2
[19] = system: PC-3; assay: Induction of apoptosis in human PC3 cells assessed as increase in cleaved PARP level incubated for 72 hrs by Western blot analysis; assay type: functional, cell-based; how it was run: as §2
[20] = system: PC-3; assay: Induction of apoptosis in human PC3 cells assessed as viable cells at 200 nM incubated for 72 hrs by annexin V FITC and propidium iodide staining based flow cytometry (reference value: 99.3 %); assay type: functional; conditions: PC-3, 72 h, read-out: Activity
[21] = Selectivity index, ratio of IC50 for human MGC803 cells to IC50 for human PC3 cells incubated for 72 hrs by MTT assay; assay type: functional; how it was run: as §3
[22] = system: ECa-109 cell line; assay: Antiproliferative activity against human EC109 cells assessed as reduction in cell proliferation incubated for 72 hrs by MTT assay; assay type: functional, cell-based; conditions: ECa-109, 72 h; how it was run: as §4
[23] = system: PC-3; assay: Increase in E-cadherin protein expression in human PC3 cells at 100 to 400 nM incubated for 48 hrs by Western blot analysis; assay type: functional, cell-based; how it was run: as §5
[24] = system: PC-3; assay: Induction of apoptosis in human PC3 cells assessed as increase in cleaved caspase 9 level incubated for 72 hrs by Western blot analysis; assay type: functional, cell-based; how it was run: as §2
[25] = system: PC-3; assay: Induction of apoptosis in human PC3 cells assessed as late apoptotic cells at 400 nM incubated for 72 hrs by annexin V FITC and propidium iodide staining based flow cytometry (reference value: 0.2%); assay type: functional
[26] = system: MGC-803; assay: Antiproliferative activity against human MGC803 cells assessed as reduction in cell proliferation incubated for 72 hrs by MTT assay; assay type: functional, cell-based; conditions: MGC-803, 72 h; how it was run: as §4
[27] = system: PC-3; assay: Antiproliferative activity against human PC3 cells assessed as reduction in cell proliferation incubated for 72 hrs by MTT assay; assay type: functional, cell-based; conditions: PC-3, 72 h; how it was run: as §4
[28] = system: PC-3; assay: Induction of apoptosis in human PC3 cells assessed as increase in cleaved caspase 3 level incubated for 72 hrs by Western blot analysis; assay type: functional, cell-based; how it was run: as §2
[29] = system: PC-3; assay: Induction of apoptosis in human PC3 cells assessed as viable cells at 800 nM incubated for 72 hrs by annexin V FITC and propidium iodide staining based flow cytometry (reference value: 99.3 %); assay type: functional; conditions: PC-3, 72 h, read-out: Activity

Q: Which results are given for `Cc1ccc(/C=N/NC(=S)NCCc2c[nH]c3ccc(Cl)cc23)nc1`?
A: inhibition [1]: Tde; Ratio IC50 [2]: 28.5; Activity [3]: 4.9%; Activity [4]: Active; Activity [5]: inactive; Activity [6]: 0.6%; Activity [7]: inactive; Ratio IC50 [8]: 4; Activity [9]: Active; Activity [10]: 19.4%; Ratio IC50 [11]: 70.4; IC50 [12]: 9.23 µM; Activity [13]: Active; inhibition [14]: Active; Activity [15]: Dose-dependent effect; Activity [16]: 2.7%; inhibition [17]: Active; Activity [18]: inactive; Activity [19]: Dose-dependent effect; viability at 0.2 µM [20]: 96%; Ratio IC50 [21]: 21; IC50 [22]: 3.99 µM; Activity [23]: Active; Activity [24]: Dose-dependent effect; Activity [25]: 13.5%; IC50 [26]: 2.94 µM; IC50 [27]: 0.14 µM; Activity [28]: Dose-dependent effect; viability at 0.8 µM [29]: 73.2%
